Reference: ChEMBL document CHEMBL2434890, “Design, synthesis and structure-activity relationship of novel quinoxaline derivatives as cancer chemopreventive agent by inhibition of tyrosine kinase receptor” (Eur J Med Chem, 2013)

What was measured:
Assay type in all cases: cell-based; call rule not given here
[1] = Cytotoxicity against human Raji cells assessed as cell viability at 1000 mol ratio/TPA after 48 hrs by trypan blue staining method; conditions: read-out: Activity
Outline: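 Raji cells were treated as in the EBV-EA assay: 48 h at 37 °C with 4 mM n-butyric acid, […] and compound in DMSO (ca. 0.7%), dosed by mol ratio to TPA. Viability of the treated cells was determined by trypan blue staining.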

Raji [2] = test: Inhibition of TPA-induced EBV early antigen activation infected in human Raji cells assessed as antigen activity at 10 mol ratio/TPA after 48 hrs by immunofluorescence method relative to control; parameters: scale not given: the % may be the effect or the level left; conditions: human gammaherpesvirus 4
Raji [3] = test: Inhibition of TPA-induced EBV early antigen activation infected in human Raji cells assessed as antigen activity at 1000 mol ratio/TPA after 48 hrs by immunofluorescence method relative to control; parameters: scale not given: the % may be the effect or the level left; conditions: human gammaherpesvirus 4
Raji [4] = test: Inhibition of TPA-induced EBV early antigen activation infected in human Raji cells assessed as antigen activity at 100 mol ratio/TPA after 48 hrs by immunofluorescence method relative to control; parameters: scale not given: the % may be the effect or the level left; conditions: human gammaherpesvirus 4
Raji [5] = test: Inhibition of TPA-induced EBV early antigen activation infected in human Raji cells assessed as antigen activity at 500 mol ratio/TPA after 48 hrs by immunofluorescence method relative to control; parameters: scale not given: the % may be the effect or the level left; conditions: human gammaherpesvirus 4
Raji [6] = test: Inhibition of TPA-induced EBV early antigen activation infected in human Raji cells after 48 hrs by immunofluorescence method relative to control; conditions: human gammaherpesvirus 4
[7] = Inhibition of TRK in human MCF7 cells after 48 hrs by ELISA
Outline: (§1)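 HepG2 or MCF-7 cells, kept in DMEM with 10% heat-inactivated FCS and penicillin, seeded at 0.50×10⁶ per flask and treated 48 h at 37 °C, 5% CO₂ with compound in DMSO (2.5–40 μg/ml). Cells were homogenized in saline. TRK level was measured by double-antibody sandwich ELISA (OD 450 nm) against a standard curve, in triplicate. IC50 = 50% reduction of TRK relative to untreated cells.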

[8] = Inhibition of TRK in human HepG2 cells after 48 hrs by ELISA; outline: as §1

Compound `CC1(C)CC[C@]2(C(=O)O)CC[C@]3(C)C(=CC[C@@H]4[C@@]5(C)CC[C@H](O)C(C)(C)[C@@H]5CC[C@]43C)[C@@H]2C1` [OLEANOLIC_ACID] has a viability at 48 h, 1000 mol ratio/TPA [1] of 70%, an Activity (Raji [2]) of 100% and an Activity (Raji [3]) of 12.7%. The Activity (Raji [4]) was 80% and the Activity (Raji [5]) was 30%.
For `C=CCn1c(=O)c(N/N=C/c2c(OC)cccc2OC)nc2ccccc21`, the viability at 48 h, 1000 mol ratio/TPA [1] was 60%, the Activity (Raji [2]) was 100% and the inhibition (Raji [6]) was “Dose-dependent effect”. For the same compound, the IC50 [7] was 4.15 nM, the Activity (Raji [3]) was 10.8% and the Activity (Raji [4]) was 73.5%. It also gave an IC50 [8] of 3.5 nM and an Activity (Raji [5]) of 42%.
With `Oc1nc2ccccc2n2c(O)nnc12` the viability at 48 h, 1000 mol ratio/TPA [1] was 60%, the Activity (Raji [2]) was 100% and the inhibition (Raji [6]) was “Dose-dependent effect”. For the same compound, the IC50 [7] was 30 nM, the Activity (Raji [3]) was 15.6% and the Activity (Raji [4]) was 79.1%. It also gave an IC50 [8] of 25 nM and an Activity (Raji [5]) of 47.2%.
With `COc1cccc(OC)c1/C=N/Nc1nc2ccccc2[nH]c1=O` the viability at 48 h, 1000 mol ratio/TPA [1] was 60%, the Activity (Raji [2]) was 100% and the inhibition (Raji [6]) was “Dose-dependent effect”. The IC50 [7] was 8.75 nM, the Activity (Raji [3]) was 16.8% and the Activity (Raji [4]) was 81%. The IC50 [8] was 7.5 nM and the Activity (Raji [5]) was 46.6%.
In the case of `NNc1nc2ccccc2[nH]c1=O`, the viability at 48 h, 1000 mol ratio/TPA [1] is reported as 60%, the Activity (Raji [2]) is reported as 100% and the inhibition (Raji [6]) is reported as “Dose-dependent effect”. The IC50 [7] was 10.2 nM, the Activity (Raji [3]) was 14.9% and the Activity (Raji [4]) was 78.1%. The IC50 [8] was 9 nM and the Activity (Raji [5]) was 46.5%.
For `CN(C)c1ccc(/C=N/Nc2nc3ccccc3[nH]c2=O)cc1`, the viability at 48 h, 1000 mol ratio/TPA [1] was 60%, the Activity (Raji [2]) was 100% and the inhibition (Raji [6]) was “Dose-dependent effect”. It also gave an IC50 [7] of 11.8 nM, an Activity (Raji [3]) of 13.9% and an Activity (Raji [4]) of 71.7%. The IC50 [8] was 9.8 nM and the Activity (Raji [5]) was 42.2%.
With `O=C1CN2C(=NN1)C(=O)Nc1ccccc12` the viability at 48 h, 1000 mol ratio/TPA [1] was 60%, the Activity (Raji [2]) was 100% and the inhibition (Raji [6]) was “Dose-dependent effect”. The Activity (Raji [3]) was 13.6%, the Activity (Raji [4]) was 78% and the Activity (Raji [5]) was 46.3%.
Compound `COc1cccc2c1C(=O)c1c(O)c3c(c(O)c1C2=O)C[C@@](O)(C(=O)CO)C[C@@H]3O[C@H]1C[C@H](N)[C@H](O)[C@H](C)O1` [DOXORUBICIN] has an IC50 [7] of 3.2 nM and an IC50 [8] of 2.5 nM.
For `N=c1c(O)nnc2c(=O)[nH]c3ccccc3n12`, the viability at 48 h, 1000 mol ratio/TPA [1] was 60%, the Activity (Raji [2]) was 100% and the inhibition (Raji [6]) was “Dose-dependent effect”. It also gave an IC50 [7] of 20.2 nM, an Activity (Raji [3]) of 15% and an Activity (Raji [4]) of 79%. It also gave an IC50 [8] of 18 nM and an Activity (Raji [5]) of 47.1%.
For `O=C1CC(=O)N(c2nc3ccccc3[nH]c2=O)N1`, the viability at 48 h, 1000 mol ratio/TPA [1] was 60%, the Activity (Raji [2]) was 100% and the inhibition (Raji [6]) was “Dose-dependent effect”. The Activity (Raji [3]) was 17.5%, the Activity (Raji [4]) was 83.9% and the Activity (Raji [5]) was 48%.
With `Oc1nc2ccccc2n2cnnc12` the viability at 48 h, 1000 mol ratio/TPA [1] was 60%, the Activity (Raji [2]) was 100% and the inhibition (Raji [6]) was “Dose-dependent effect”. For the same compound, the IC50 [7] was “Not Active”, the Activity (Raji [3]) was 18.6% and the Activity (Raji [4]) was 84.2%. The IC50 [8] was “Not Active” and the Activity (Raji [5]) was 48.2%.
With `O=C1CCC(=O)N(c2nc3ccccc3[nH]c2=O)N1` the viability at 48 h, 1000 mol ratio/TPA [1] was 60%, the Activity (Raji [2]) was 100% and the inhibition (Raji [6]) was “Dose-dependent effect”. For the same compound, the Activity (Raji [3]) was 16.7%, the Activity (Raji [4]) was 82.8% and the Activity (Raji [5]) was 47.7%.
In the case of `CCOC(=O)Cn1c(=O)c(N/N=C/c2ccc(N(C)C)cc2)nc2ccccc21`, the viability at 48 h, 1000 mol ratio/TPA [1] is reported as 60%, the Activity (Raji [2]) is reported as 100% and the inhibition (Raji [6]) is reported as “Dose-dependent effect”. For the same compound, the IC50 [7] was 4.85 nM, the Activity (Raji [3]) was 12.7% and the Activity (Raji [4]) was 78.6%. It also gave an IC50 [8] of 4.5 nM and an Activity (Raji [5]) of 47.6%.
With `O=c1[nH]c2ccccc2nc1Cl` the viability at 48 h, 1000 mol ratio/TPA [1] was 50%, the Activity (Raji [2]) was 100% and the inhibition (Raji [6]) was “Dose-dependent effect”. The Activity (Raji [3]) was 16.7%, the Activity (Raji [4]) was 80.2% and the Activity (Raji [5]) was 48.5%.
For `Oc1nc2ccccc2nc1O`, the viability at 48 h, 1000 mol ratio/TPA [1] was 60%, the Activity (Raji [2]) was 100% and the inhibition (Raji [6]) was “Dose-dependent effect”. For the same compound, the IC50 [7] was “Not Active”, the Activity (Raji [3]) was 14.2% and the Activity (Raji [4]) was 78.5%. For the same compound, the IC50 [8] was “Not Active” and the Activity (Raji [5]) was 46.8%.
For `CC(C)=NNc1nc2ccccc2[nH]c1=O`, the viability at 48 h, 1000 mol ratio/TPA [1] was 60%, the Activity (Raji [2]) was 100% and the inhibition (Raji [6]) was “Dose-dependent effect”. For the same compound, the IC50 [7] was 17.2 nM, the Activity (Raji [3]) was 13.2% and the Activity (Raji [4]) was 77%. The IC50 [8] was 15 nM and the Activity (Raji [5]) was 45%.
In the case of `C=CCn1c(=O)c(N/N=C/c2ccc(N(C)C)cc2)nc2ccccc21`, the viability at 48 h, 1000 mol ratio/TPA [1] is reported as 60%, the Activity (Raji [2]) is reported as 100% and the inhibition (Raji [6]) is reported as “Dose-dependent effect”. For the same compound, the IC50 [7] was 2.9 nM, the Activity (Raji [3]) was 10.1% and the Activity (Raji [4]) was 73.2%. For the same compound, the IC50 [8] was 2.65 nM and the Activity (Raji [5]) was 41.6%.
With `O=C(c1ccccc1)N1C(=S)NNC12Nc1ccccc1NC2=O` (stereo not given) the viability at 48 h, 1000 mol ratio/TPA [1] was 60%, the Activity (Raji [2]) was 100% and the inhibition (Raji [6]) was “Dose-dependent effect”. For the same compound, the IC50 [7] was “Not Active”, the Activity (Raji [3]) was 19.1% and the Activity (Raji [4]) was 85.2%. For the same compound, the IC50 [8] was “Not Active” and the Activity (Raji [5]) was 49.1%.
For `CCOC(=O)Cn1c(=O)c(N/N=C/c2c(OC)cccc2OC)nc2ccccc21`, the viability at 48 h, 1000 mol ratio/TPA [1] was 60%, the Activity (Raji [2]) was 100% and the inhibition (Raji [6]) was “Dose-dependent effect”. For the same compound, the IC50 [7] was 4.6 nM, the Activity (Raji [3]) was 13.5% and the Activity (Raji [4]) was 75.6%. The IC50 [8] was 4.1 nM and the Activity (Raji [5]) was 45.7%.
For `O=C1Nc2ccccc2N2C(O)=CNN=C12`, the viability at 48 h, 1000 mol ratio/TPA [1] was 60%, the Activity (Raji [2]) was 100% and the inhibition (Raji [6]) was “Dose-dependent effect”. It also gave an Activity (Raji [3]) of 13.2%, an Activity (Raji [4]) of 77.6% and an Activity (Raji [5]) of 46%.
With `CN1C(=S)NNC12Nc1ccccc1NC2=O` (stereo not given) the viability at 48 h, 1000 mol ratio/TPA [1] was 60%, the Activity (Raji [2]) was 100% and the inhibition (Raji [6]) was “Dose-dependent effect”. The Activity (Raji [3]) was 18.7%, the Activity (Raji [4]) was 84.6% and the Activity (Raji [5]) was 48.3%.
In the case of `O=c1[nH]c2ccccc2n2c(=O)c(O)nnc12`, the viability at 48 h, 1000 mol ratio/TPA [1] is reported as 60%, the Activity (Raji [2]) is reported as 100% and the inhibition (Raji [6]) is reported as “Dose-dependent effect”. For the same compound, the IC50 [7] was 27.8 nM, the Activity (Raji [3]) was 14.2% and the Activity (Raji [4]) was 78.6%. For the same compound, the IC50 [8] was 20 nM and the Activity (Raji [5]) was 47%.
